Measured values gathered from unrelated publications.
Each line is one published result; the experiments were not run side by side. ≈ marks a conversion by molar mass, not a printed value.
Organism: Klebsiella pneumoniae

SMILES	assay	system	setting	quantity	result
Cc1c(NC(=O)CC2=NC(=O)CS2)c(=O)n(-c2ccccc2)n1C	microbial growth, well diffusion	–	100000 µg/mL	inhibition zone	25 mm
O=C1C=C(O)C(=O)c2ccccc21	microbial growth, broth dilution	ATCC700603	–	IC50	123 µg/mL (≈ 709 µM)
CCn1cc(C(=O)O)c(=O)c2ccc(C)nc21	microbial growth, broth dilution	ATCC700603	–	MIC	80 µM
Cc1ccc(C(C)C)cc1OS(=O)(=O)c1ccc([N+](=O)[O-])cc1	microbial growth, broth dilution	ATCC700603	–	IC50	463 µg/mL (≈ 1380 µM)
CN[C@H](CC(C)C)C(=O)N[C@H]1C(=O)N[C@@H](CC(N)=O)C(=O)N[C@H]2C(=O)N[C@H]3C(=O)N[C@H](C(=O)N[C@H](C(=O)O)c4cc(O)cc(O)c4-c4cc3ccc4O)[C@H](O)c3ccc(c(Cl)c3)Oc3cc2cc(c3O[C@@H]2O[C@H](CO)[C@@H](O)[C@H](O)[C@H]2O[C@H]2C[C@](C)(N)[C@H](O)[C@H](C)O2)Oc2ccc(cc2Cl)[C@H]1O	microbial killing, broth dilution	ATCC43816	–	MBC	> 128 µM
Cc1c(NN=C2SC(C(C#N)=Cc3ccc(Cl)cc3)=NC2=O)c(=O)n(-c2ccccc2)n1C	microbial growth, well diffusion	–	100000 µg/mL	inhibition zone	16 mm
Cc1ccc(-n2cc(COC3=CC(=O)c4ccccc4C3=O)nn2)cc1	microbial growth, broth dilution	ATCC700603	–	IC50	220 µg/mL (≈ 638 µM)
CNC(C)C1CCC(N)C(OC2C(N)CC(N)C(OC3OCC(C)(O)C(NC)C3O)C2O)O1 (stereo not shown)	microbial growth, broth dilution	ATCC700603	–	MIC	0.31 µM
N#CC(=Cc1ccccc1O)C1=NC(=O)C(=Cc2cn(-c3ccccc3)nc2-c2ccccc2)S1	microbial growth, well diffusion	–	100000 µg/mL	inhibition zone	26 mm
Cc1ccc(C(C)C)cc1OCc1cn(-c2ccc([N+](=O)[O-])cc2)nn1	microbial growth, broth dilution	ATCC700603	–	IC50	122 µg/mL (≈ 346 µM)
Cc1c(CN(C)C(=O)/C=C/c2cnc3c(c2)CC(CCN)C(=O)N3)oc2ccccc12.Cl (stereo not shown)	microbial growth, broth dilution	BAA2472	–	MIC	16 µg/mL
Cc1c(NN=C2SC(C(C#N)=Cc3ccccc3)=NC2=O)c(=O)n(-c2ccccc2)n1C	microbial growth, well diffusion	–	100000 µg/mL	inhibition zone	14 mm
CC[C@H]1OC(=O)[C@H](C)[C@@H](O[C@H]2C[C@@](C)(OC)[C@@H](O)[C@H](C)O2)[C@H](C)[C@@H](O[C@@H]2O[C@H](C)C[C@H](N(C)C)[C@H]2O)[C@](C)(OC)C[C@@H](C)C(=O)[C@H](C)[C@@H](O)[C@]1(C)O	microbial growth, broth dilution	ATCC700603	–	MIC	80 µM
Cc1ccc(C(C)C)cc1O	microbial growth, broth dilution	ATCC700603	–	IC50	61.9 µg/mL (≈ 412 µM)
CC(=O)NC[C@H]1CN(c2ccc(N3CCOCC3)c(F)c2)C(=O)O1	microbial growth, broth dilution	ATCC700603	–	MIC	1280 µM
Cc1ccc(-c2nn(-c3ccccc3)cc2C=C(C#N)C2=NC(=O)CS2)cc1	microbial growth, well diffusion	–	100000 µg/mL	inhibition zone	21 mm
